Laboratory results from ChEMBL document CHEMBL1772998, “Cytotoxic clerodane diterpenes from Casearia rupestris” (J Nat Prod, 2011).

Key:
Assay type in all cases: functional, cell-based
[1] = test system: HL-60; assay: Cytotoxicity against human HL60 cells after 72 hrs by MTT assay; settings: HL-60, 72 h
Method in brief: (§1)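 Cells grown in RPMI 1640 with 10% FBS, 2 mM glutamine, streptomycin and penicillin at 37 C, 5% CO2. Seeded at 10^5 cells/well (adherent) or 0.3 × 10^6 cells/well (suspension). After 24 h, compounds in DMSO (0.39-25 μg/mL) added; doxorubicin (0.01-0.58 μg/mL) as positive control. After 69 h, MTT 0.5 mg/mL for 3 h. Formazan dissolved in DMSO, A595 read, IC50 by nonlinear regression.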

[2] = test system: MDA-MB-435; assay: Cytotoxicity against human MDA-MB-435 cells after 72 hrs by MTT assay; settings: MDA-MB-435, 72 h; method in brief: as §1
[3] = test system: HCT-8; assay: Cytotoxicity against human HCT8 cells after 72 hrs by MTT assay; settings: HCT-8, 72 h; method in brief: as §1
[4] = test system: SF-295; assay: Cytotoxicity against human SF295 cells after 72 hrs by MTT assay; settings: SF-295, 72 h; method in brief: as §1

Structure (SMILES)	IC50 [1] [µM]	IC50 [2] [µM]	IC50 [3] [µM]	IC50 [4] [µM]
C=CC(=C)CC[C@]1(C)[C@H](C)[C@@H](OC(C)=O)[C@H](OC(=O)/C=C\C=C\CCCCC)[C@@]23C(=C[C@H](OC(C)=O)C[C@@H]12)[C@@H](OC(C)=O)O[C@@H]3OC(C)=O	4.3	> 5	> 5	> 5
C=CC(=C)CC[C@]1(C)[C@H](C)[C@@H](OC(=O)/C=C\C=C\CCCCC)[C@H](OC(C)=O)[C@@]23C(=C[C@H](OC(C)=O)C[C@@H]12)[C@@H](OC(C)=O)O[C@@H]3OC(C)=O	> 5	> 5	> 5	> 5
C=CC(=C)CC[C@]1(C)[C@H](C)[C@@H](O)[C@H](OC(=O)/C=C\C=C\CCCCC)[C@@]23C(=C[C@H](O)C[C@@H]12)[C@@H](OC(C)=O)O[C@@H]3OC(C)=O (relative stereo) [CASEARUPESTRIN A]	0.1	0.36	0.13	0.36
C=CC(=C)CC[C@]1(C)[C@H](C)[C@@H](OC(=O)/C=C\C=C\CCCCC)[C@H](O)[C@@]23C(=C[C@H](O)C[C@@H]12)[C@@H](OC(C)=O)O[C@@H]3OC(C)=O (relative stereo) [CASEARUPESTRIN B]	0.85	1.3	0.28	0.8
C=CC(=C)CC[C@]1(C)[C@H](C)[C@@H](OC(=O)/C=C\C=C\CCCCC)[C@H](O)[C@@]23C(=C[C@H](O)C[C@@H]12)[C@@H](OC)O[C@@H]3OC(C)=O (relative stereo) [CASEARUPESTRIN C]	> 5	> 5	> 5	> 5
C=CC(=C)CC[C@]1(C)[C@H](C)[C@@H](OC(=O)/C=C\C=C\CCCCC)[C@H](OC(C)=O)[C@@]23C(=C[C@H](O)C[C@@H]12)[C@@H](OC(C)=O)O[C@@H]3OC(C)=O (relative stereo) [CASEARUPESTRIN D]	0.25	0.93	0.25	0.43
COc1cccc2c1C(=O)c1c(O)c3c(c(O)c1C2=O)C[C@@](O)(C(=O)CO)C[C@@H]3O[C@H]1C[C@H](N)[C@H](O)[C@H](C)O1 [DOXORUBICIN]	0.04	–	–	0.4
